Laboratory results published in ChEMBL document CHEMBL1153950, “The synthesis and biological evaluation of some caffeic acid amide derivatives: E-2-cyano-(3-substituted phenyl)acrylamides” (Bioorg Med Chem Lett, 2009).
Values after ≈ are worked out from the molar mass of the structure shown.

Experiments:
Bel-7402 = experiment: Antitumor activity against human Bel7402 cells by MTT assay; type: functional, cell-based
Procedure, shortened: (§1)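 Screened in vitro by MTT assay on human gastric carcinoma BGC-823, nasopharyngeal carcinoma KB and hepatoma BEL-7402 cell lines; cis-diamminedichloroplatinum (DDP) served as positive control.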

KB = experiment: Antitumor activity against human KB cells by MTT assay; type: functional, cell-based; procedure, shortened: as §1
[1] = target: Acetylcholinesterase (Homo sapiens) (UniProt P22303); experiment: Inhibition of acetylcholinesterase at 25 uM
BGC-823 = experiment: Antitumor activity against human BGC823 cells by MTT assay; type: functional, cell-based; procedure, shortened: as §1

Sequence of Acetylcholinesterase (Homo sapiens) (P22303 whole entry): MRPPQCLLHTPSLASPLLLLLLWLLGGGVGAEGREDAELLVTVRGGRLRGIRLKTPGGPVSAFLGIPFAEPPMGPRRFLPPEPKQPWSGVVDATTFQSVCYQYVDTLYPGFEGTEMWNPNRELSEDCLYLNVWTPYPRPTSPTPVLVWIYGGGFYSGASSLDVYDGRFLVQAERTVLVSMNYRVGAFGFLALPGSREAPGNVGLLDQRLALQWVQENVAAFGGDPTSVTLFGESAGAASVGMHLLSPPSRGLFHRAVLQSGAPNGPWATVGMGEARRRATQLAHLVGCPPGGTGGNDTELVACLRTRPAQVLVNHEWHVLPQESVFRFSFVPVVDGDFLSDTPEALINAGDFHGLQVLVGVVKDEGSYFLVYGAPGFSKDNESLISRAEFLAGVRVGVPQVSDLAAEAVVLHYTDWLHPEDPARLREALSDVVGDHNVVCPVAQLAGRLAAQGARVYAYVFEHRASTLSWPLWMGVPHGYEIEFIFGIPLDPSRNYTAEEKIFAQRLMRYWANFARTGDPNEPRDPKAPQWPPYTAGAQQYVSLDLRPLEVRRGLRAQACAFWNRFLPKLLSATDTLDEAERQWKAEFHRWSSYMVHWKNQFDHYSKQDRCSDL

Compound	IC50 (Bel-7402)	IC50 (KB)	inhibition [1]	IC50 (BGC-823)
N#C/C(=C\c1cc(O)c(O)c([N+](=O)[O-])c1)C(N)=O	> 100 µg/mL	> 100 µg/mL	1.09%	> 100 µg/mL
N#C/C(=C\c1cc(O)c(O)c([N+](=O)[O-])c1)C(=O)Nc1ccccc1Cl	24 µg/mL (≈ 66.7 µM)	37.4 µg/mL (≈ 104 µM)	0.95%	10.5 µg/mL (≈ 29.2 µM)
COc1cc(/C=C(\C#N)C(=O)Nc2cccc(Cl)c2)cc([N+](=O)[O-])c1O	21.1 µg/mL (≈ 56.5 µM)	56.6 µg/mL (≈ 151 µM)	1.64%	26.1 µg/mL (≈ 69.8 µM)
N#C/C(=C\c1cc(O)c(O)c([N+](=O)[O-])c1)C(=O)Nc1cccc(Cl)c1	40.1 µg/mL (≈ 111 µM)	72.7 µg/mL (≈ 202 µM)	4.37%	> 100 µg/mL
N#C/C(=C\c1cc(O)c(O)c([N+](=O)[O-])c1)C(=O)N1CCOCC1	> 100 µg/mL	> 100 µg/mL	3%	> 100 µg/mL
Cc1cccc(NC(=O)/C(C#N)=C/c2cc(O)c(O)c([N+](=O)[O-])c2)c1	–	–	2.73%	5.6 µg/mL (≈ 16.5 µM)
N#C/C(=C\c1cc(O)c(O)c([N+](=O)[O-])c1)C(=O)N(c1ccccc1)c1ccccc1	56.2 µg/mL (≈ 140 µM)	104 µg/mL (≈ 259 µM)	7.38%	> 100 µg/mL
N#C/C(=C\c1cc(O)c(O)c([N+](=O)[O-])c1)C(=O)N1CCCCC1	> 100 µg/mL	> 100 µg/mL	0.27%	> 100 µg/mL
COc1ccc(NC(=O)/C(C#N)=C/c2cc(O)c(O)c([N+](=O)[O-])c2)cc1	> 100 µg/mL	29.2 µg/mL (≈ 82.2 µM)	4.64%	45.4 µg/mL (≈ 128 µM)
COc1c(O)ccc(/C=C(\C#N)C(=O)Nc2cccc(Cl)c2)c1[N+](=O)[O-]	65.3 µg/mL (≈ 175 µM)	> 100 µg/mL	2.19%	> 100 µg/mL
